Measurements from ChEMBL document CHEMBL3400126, “Benzo-fused lactams from a diversity-oriented synthesis (DOS) library as inhibitors of scavenger receptor BI (SR-BI)-mediated lipid uptake” (Bioorg Med Chem Lett, 2015).

Experiments:
[1] = biological target: T1, Scavenger receptor class B member 1 (Mus musculus, UniProt Q61009); assay: Inhibition of mouse SR-B1 overexpressed in CHO cells assessed as inhibition of transfer of the fluorescent lipid DiI from HDL particles to cells after 3 hrs; type: cell-based
T1 sequence (Q61009 whole entry): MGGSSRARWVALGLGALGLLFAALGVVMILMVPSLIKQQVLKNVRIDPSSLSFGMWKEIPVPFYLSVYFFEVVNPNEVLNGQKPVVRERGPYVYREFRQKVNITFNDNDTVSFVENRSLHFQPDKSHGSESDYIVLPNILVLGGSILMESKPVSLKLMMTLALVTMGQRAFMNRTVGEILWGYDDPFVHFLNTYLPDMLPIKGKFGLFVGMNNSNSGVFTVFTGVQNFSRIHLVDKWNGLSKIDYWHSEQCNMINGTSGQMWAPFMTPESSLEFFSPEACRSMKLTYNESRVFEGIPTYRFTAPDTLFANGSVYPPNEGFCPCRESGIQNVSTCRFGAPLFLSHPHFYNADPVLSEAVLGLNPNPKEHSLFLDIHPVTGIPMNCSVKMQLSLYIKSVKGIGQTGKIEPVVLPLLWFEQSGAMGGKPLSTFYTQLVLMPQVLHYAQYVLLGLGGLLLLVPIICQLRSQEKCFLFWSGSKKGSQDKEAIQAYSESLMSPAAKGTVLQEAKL
Summary of the method: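 Primary assay: uptake of fluorescent lipid DiI from DiI-labeled HDL particles into IdlA[mSR-BI] cells, i.e. CHO cells overexpressing mouse SR-BI. Read-out is cell-associated DiI fluorescence. Compounds that quenched DiI-HDL fluorescence in a dose-dependent manner were excluded by counterscreen. 1 μM BLT-1 served as positive control.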

CHO = assay: Cytotoxicity against CHO cells after 24 hrs by CellTiterGlo assay; type: cell-based, Cricetulus griseus; details: chinese hamster
Summary of the method: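 IdlA[mSR-BI] cells (CHO overexpressing mouse SR-BI) incubated with compound for 24 h; cellular ATP levels read by CellTiter-Glo luminescence.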

Compound | IC50 [1] | Activity (CHO)
C[C@H]1CN([C@@H](C)CO)C(=O)c2cc(NC(=O)Cc3cn(C)c4ccccc34)ccc2O[C@H]1CN(C)S(=O)(=O)c1ccc(Cl)cc1 | 12300 nM | Non-toxic
C[C@@H]1CN([C@H](C)CO)C(=O)c2cc(NC(=O)C3CCCCC3)ccc2O[C@H]1CN(C)C(=O)c1ccc(Cl)cc1 | > 25000 nM | Non-toxic
C[C@@H]1CN([C@H](C)CO)C(=O)c2cc(NC(=O)Cc3cn(C)c4ccccc34)ccc2O[C@H]1CN(C)C | 18000 nM | Non-toxic
CC(C)NC(=O)Nc1ccc2c(c1)C(=O)N(C(C)C)C[C@@H](C)[C@H](CN(C)S(=O)(=O)c1ccc(Cl)cc1)O2 | 9900 nM | Non-toxic
C[C@@H]1CN([C@H](C)CO)C(=O)c2cc(NC(=O)Cc3cn(C)c4ccccc34)ccc2O[C@H]1CN(C)S(=O)(=O)c1ccc(F)cc1 | 560 nM | Non-toxic
C[C@@H]1CN([C@H](C)CO)C(=O)c2cc(NS(C)(=O)=O)ccc2O[C@H]1CN(C)S(=O)(=O)c1ccc(Cl)cc1 | 1600 nM | Non-toxic
Cc1noc(C)c1S(=O)(=O)Nc1ccc2c(c1)C(=O)N([C@H](C)CO)C[C@@H](C)[C@H](CN(C)S(=O)(=O)c1ccc(Cl)cc1)O2 | 190 nM | Non-toxic
C[C@@H]1CN([C@H](C)CO)C(=O)c2cc(NC(=O)C3CCOCC3)ccc2O[C@H]1CN(C)S(=O)(=O)c1ccc(Cl)cc1 | > 25000 nM | Non-toxic
C[C@@H]1CN([C@H](C)CO)C(=O)c2cc(NC(=O)C3CCCCC3)ccc2O[C@H]1CN(C)S(=O)(=O)c1ccc(Cl)cc1 | 54 nM | Non-toxic
CC(C)NC(=O)Nc1cccc2c1O[C@@H](CN(C)S(=O)(=O)c1ccc(Cl)cc1)[C@H](C)CN([C@H](C)CO)C2=O | > 25000 nM | Non-toxic
C[C@@H]1CN([C@H](C)CO)C(=O)c2cc(N(C)C)ccc2O[C@H]1CN(C)S(=O)(=O)c1ccc(Cl)cc1 | 630 nM | Non-toxic
C[C@@H]1CN([C@H](C)CO)C(=O)c2cc(NC(=O)Cc3cn(C)c4ccccc34)ccc2O[C@H]1CN(C)Cc1ccc2c(c1)OCO2 | 890 nM | Non-toxic
C[C@@H]1CN([C@H](C)CO)C(=O)c2cc(NS(=O)(=O)c3ccc(F)cc3)ccc2O[C@H]1CN(C)S(=O)(=O)c1ccc(Cl)cc1 | 14000 nM | Non-toxic
C[C@@H]1CN([C@H](C)CO)C(=O)c2cc(NC(=O)Cc3cn(C)c4ccccc34)ccc2O[C@@H]1CN(C)S(=O)(=O)c1ccc(Cl)cc1 | – | Non-toxic
C[C@@H]1CN([C@H](C)CO)C(=O)c2cc(NC(=O)Cc3cn(C)c4ccccc34)ccc2O[C@H]1CN(C)CC1CCCCC1 | 9200 nM | Non-toxic
C[C@@H]1CN([C@H](C)CO)C(=O)c2cc(NC(=O)Cc3cn(C)c4ccccc34)ccc2O[C@H]1CN(C)S(=O)(=O)c1ccccc1 | 220 nM | Non-toxic
C[C@@H]1CN([C@H](C)CO)C(=O)c2cc(NC(=O)CCC(F)(F)F)ccc2O[C@H]1CN(C)S(=O)(=O)c1ccc(Cl)cc1 | 260 nM | Non-toxic
C[C@@H]1CN([C@@H](C)CO)C(=O)c2cc(NC(=O)Cc3cn(C)c4ccccc34)ccc2O[C@H]1CN(C)S(=O)(=O)c1ccc(Cl)cc1 | 910 nM | Non-toxic
C[C@@H]1CN([C@H](C)CO)C(=O)c2cc(NC(=O)Cc3cn(C)c4ccccc34)ccc2O[C@H]1CN(C)S(C)(=O)=O | 9900 nM | Non-toxic
COc1ccc(NC(=O)Nc2ccc3c(c2)C(=O)N([C@H](C)CO)C[C@@H](C)[C@H](CN(C)S(=O)(=O)c2ccc(Cl)cc2)O3)cc1 | 300 nM | Non-toxic
C[C@@H]1CN([C@H](C)CO)C(=O)c2cc(NC(=O)Cc3cn(C)c4ccccc34)ccc2O[C@H]1CN(C)Cc1ccncc1 | 1300 nM | Non-toxic
Cc1noc(C)c1NC(=O)Nc1ccc2c(c1)C(=O)N([C@H](C)CO)C[C@@H](C)[C@H](CN(C)S(=O)(=O)c1ccc(Cl)cc1)O2 | 7100 nM | Non-toxic
C[C@@H]1CN([C@H](C)CO)C(=O)c2cc(NC(=O)Cc3cn(C)c4ccccc34)ccc2O[C@H]1CN(C)C(=O)NC1CCCCC1 | 9200 nM | Non-toxic
C[C@@H]1CN([C@H](C)CO)C(=O)c2cc(NC(=O)Cc3cn(C)c4ccccc34)ccc2O[C@H]1CN(C)S(=O)(=O)c1cccs1 | 2400 nM | Non-toxic

Compound | IC50 [1] | Activity (CHO)
COc1ccc(CN(C)C[C@@H]2Oc3ccc(NC(=O)Cc4cn(C)c5ccccc45)cc3C(=O)N([C@H](C)CO)C[C@H]2C)cc1 | 2600 nM | Non-toxic
COC[C@@H](C)N1C[C@@H](C)[C@H](CN(C)S(=O)(=O)c2ccc(Cl)cc2)Oc2ccc(NC(=O)NC(C)C)cc2C1=O | 8000 nM | Non-toxic
C[C@H](CO)N1C[C@H](C)[C@H](CN(C)S(=O)(=O)c2ccc(Cl)cc2)Oc2ccc(NC(=O)Cc3cn(C)c4ccccc34)cc2C1=O | > 25000 nM | Non-toxic
CNC[C@@H]1Oc2ccc(NC(=O)Cc3cn(C)c4ccccc34)cc2C(=O)N([C@H](C)CO)C[C@H]1C | > 25000 nM | Non-toxic
C[C@@H]1CN([C@H](C)CN)C(=O)c2cc(NC(=O)Cc3cn(C)c4ccccc34)ccc2O[C@H]1CN(C)S(=O)(=O)c1ccc(Cl)cc1 | > 25000 nM | Non-toxic
C[C@@H]1CN([C@H](C)CN(C)C)C(=O)c2cc(NC(=O)Cc3cn(C)c4ccccc34)ccc2O[C@H]1CN(C)S(=O)(=O)c1ccc(Cl)cc1 | > 25000 nM | Non-toxic
C[C@@H]1CN([C@H](C)CO)C(=O)c2cc(NC(=O)Nc3ccccc3)ccc2O[C@H]1CN(C)S(=O)(=O)c1ccc(Cl)cc1 | > 25000 nM | Non-toxic
C[C@@H]1CN([C@H](C)CO)C(=O)c2cc(NC(=O)Nc3ccc(F)cc3)ccc2O[C@H]1CN(C)S(=O)(=O)c1ccc(Cl)cc1 | 92 nM | Non-toxic
C[C@@H]1CN([C@H](C)CO)C(=O)c2cc(NC(=O)C3CC3)ccc2O[C@H]1CN(C)S(=O)(=O)c1ccc(Cl)cc1 | 2100 nM | Non-toxic
C[C@@H]1CN([C@H](C)CO)C(=O)c2cc(NC(=O)C3CCCCC3)ccc2O[C@H]1CN(C)S(=O)(=O)c1ccccc1Cl | 180 nM | Non-toxic
C[C@@H]1CN([C@H](C)CO)C(=O)c2cc(NC(=O)CCN3CCOCC3)ccc2O[C@H]1CN(C)S(=O)(=O)c1ccc(Cl)cc1 | 5000 nM | Non-toxic
C[C@@H]1CN([C@H](C)CO)C(=O)c2cc(NC(=O)Cn3cnnn3)ccc2O[C@H]1CN(C)S(=O)(=O)c1ccc(Cl)cc1 | 10000 nM | Non-toxic
C[C@@H]1CN([C@H](C)CO)C(=O)c2cc(NC(=O)NC3CCCCC3)ccc2O[C@H]1CN(C)S(=O)(=O)c1ccc(Cl)cc1 | 350 nM | Non-toxic
C[C@@H]1CN([C@H](C)CO)C(=O)c2cc(NC(=O)CCCN(C)C)ccc2O[C@H]1CN(C)S(=O)(=O)c1ccc(Cl)cc1 | > 25000 nM | Non-toxic
C[C@@H]1CN([C@H](C)CO)C(=O)c2cc(NC(=O)Cc3cn(C)c4ccccc34)ccc2O[C@H]1CN(C)Cc1ccc(Cl)c(Cl)c1 | > 25000 nM | Non-toxic
C[C@H]1CN([C@@H](C)CO)C(=O)c2cc(NC(=O)Cc3cn(C)c4ccccc34)ccc2O[C@@H]1CN(C)S(=O)(=O)c1ccc(Cl)cc1 | 17400 nM | Non-toxic
C[C@@H]1CN([C@H](C)CO)C(=O)c2cc(NC(=O)C3CCCCC3)ccc2O[C@H]1CN(C)S(=O)(=O)c1cccc(Cl)c1 | – | Non-toxic
C[C@@H]1CN([C@@H](C)CO)C(=O)c2cc(NC(=O)Cc3cn(C)c4ccccc34)ccc2O[C@@H]1CN(C)S(=O)(=O)c1ccc(Cl)cc1 | 10000 nM | Non-toxic
C[C@@H]1CN([C@H](C)CO)C(=O)c2cc(NS(=O)(=O)c3ccccc3)ccc2O[C@H]1CN(C)S(=O)(=O)c1ccc(Cl)cc1 | 3200 nM | Non-toxic
C[C@@H]1CN([C@H](C)CO)C(=O)c2cc(NC(=O)Cc3cn(C)c4ccccc34)ccc2O[C@H]1CN(C)Cc1ccc(C(F)(F)F)cc1 | 650 nM | Non-toxic
COc1ccc(S(=O)(=O)N(C)C[C@@H]2Oc3ccc(NC(=O)Cc4cn(C)c5ccccc45)cc3C(=O)N([C@H](C)CO)C[C@H]2C)cc1 | 2000 nM | Non-toxic
C[C@@H]1CN([C@H](C)CO)C(=O)c2cc(NC(=O)Cc3cn(C)c4ccccc34)ccc2O[C@H]1CN(C)Cc1ccccc1 | 1600 nM | Non-toxic
C[C@@H]1CN([C@H](C)CO)C(=O)c2cc(NC(=O)Cc3cn(C)c4ccccc34)ccc2O[C@H]1CN(C)C(=O)Nc1ccccc1 | 4900 nM | Non-toxic
